This note sets out measurements from ChEMBL document CHEMBL3784956, “Repositioning Antitubercular 6-Nitro-2,3-dihydroimidazo[2,1-b][1,3]oxazoles for Neglected Tropical Diseases: Structure-Activity Studies on a Preclinical Candidate for Visceral Leishmaniasis” (J Med Chem, 2016).

Series [1] in a line: Initial plasma concentration in Swiss albino mouse at 1 mg/kg, iv by LCMS/MS analysis. The class given is ADME, organism-based. The essentials:
(§1)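 Male Swiss Albino mice. Single intravenous dose of 1 mg/kg, or single oral dose of 12.5 or 25 mg/kg. Plasma parameters were derived for each route: CL, Vdss, t1/2, AUClast and C0 after iv; Cmax, Tmax and AUClast after oral. Oral bioavailability F (%) was taken from the oral and iv exposures.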

The nature of series [2]: Clearance in Swiss albino mouse at 1 mg/kg, iv by LCMS/MS analysis. The class given is ADME, organism-based. To be noted: in vivo. The essentials:
as §1

Series [3] in a line: Oral bioavailability in Swiss albino mouse at 25 mg/kg by LCMS/MS analysis. The class given is ADME, organism-based. Conditions: in vivo. The essentials: as §1
A short description of series [4]: AUC (last) in Swiss albino mouse at 25 mg/kg, po by LCMS/MS analysis. The class given is ADME, organism-based. More on the design: dose 25 mg/kg, route oral, time 0 - last. Conditions: in vivo. The essentials:
as §1

The nature of series [5]: Tmax in Swiss albino mouse at 25 mg/kg, po by LCMS/MS analysis. The class given is ADME, organism-based. Conditions: in vivo. The essentials:
as §1

Series [6] can be described thus: Volume of distribution at steady state in Swiss albino mouse at 1 mg/kg, iv by LCMS/MS analysis. The class given is ADME, organism-based. To be noted: in vivo, read-out: Vdss. The essentials:
as §1

Series [7] can be described thus: Cmax in Swiss albino mouse at 25 mg/kg, po by LCMS/MS analysis. The class given is ADME, organism-based. More on the design: dose 25 mg/kg, route oral. To be noted: in vivo. The essentials:
as §1

Series [8] is described as follows: AUC (last) in Swiss albino mouse at 1 mg/kg, iv by LCMS/MS analysis. The class given is ADME, organism-based. On the set-up: dose 1 mg/kg, time 0 - last, route intravenous. Conditions: in vivo. The essentials: as §1
The nature of series [9]: Half life in Swiss albino mouse at 1 mg/kg, iv by LCMS/MS analysis. The class given is ADME, organism-based. Conditions: in vivo. The essentials:
as §1

A short description of series [10]: Cmax in Swiss albino mouse at 12.5 mg/kg, po by LCMS/MS analysis. The class given is ADME, organism-based. More on the design: dose 12.5 mg/kg, route oral. Conditions: in vivo. The essentials: as §1
A short description of series [11]: AUC (last) in Swiss albino mouse at 12.5 mg/kg, po by LCMS/MS analysis. The class given is ADME, organism-based. More on the design: dose 12.5 mg/kg, route oral, time 0 - last. To be noted: in vivo. The essentials:
as §1

The nature of series [12]: Oral bioavailability in Swiss albino mouse at 12.5 mg/kg by LCMS/MS analysis. The class given is ADME, organism-based. Conditions: in vivo. The essentials: as §1
Series [13] can be described thus: Tmax in Swiss albino mouse at 12.5 mg/kg, po by LCMS/MS analysis. The class given is ADME, organism-based. To be noted: in vivo. The essentials: as §1
Series [14] in a line: Stability in 0.1 M HCl at pH 1 at 20 degC. The class given is physicochemical. To be noted: buffer.
Series [15] in a line: Metabolic stability in human liver microsomes assessed as parent compound remaining at 1 uM after 1 hr by LC-MS/MS analysis. Conditions: read-out: Stability. The class given is ADME.
The nature of series [16]: Metabolic stability in CD1 mouse liver microsomes assessed as parent compound remaining at 1 uM after 1 hr by LC-MS/MS analysis. The class given is ADME. Conditions: read-out: Stability.
A short description of series [17]: Metabolic stability in hamster liver microsomes assessed as parent compound remaining at 1 uM after 1 hr by LC-MS/MS analysis. The class given is ADME. To be noted: cricetinae, read-out: Stability.
A short description of series [18]: Metabolic stability in CD1 mouse liver microsomes assessed as parent compound remaining at 1 uM after 30 mins by LC-MS/MS analysis. The class given is ADME. Conditions: read-out: Stability.
Series [19] is described as follows: Metabolic stability in human liver microsomes assessed as parent compound remaining at 1 uM after 30 mins by LC-MS/MS analysis. The class given is ADME. To be noted: read-out: Stability.
The nature of series [20]: Metabolic stability in hamster liver microsomes assessed as parent compound remaining at 1 uM after 30 mins by LC-MS/MS analysis. Conditions: cricetinae, read-out: Stability. The class given is ADME.

In the case of `CC1(COc2ccc(OC(F)(F)F)cc2)Cn2cc([N+](=O)[O-])nc2O1` (racemic), the C0 in series [1] came to 880 ng/mL. For the same compound, in [2], the clearance was 9.5 mL/min/kg. In [3], this compound gave a bioavailability of 79%. Besides, the AUC(0-t) was found to be 33500 ng·h/mL in [4] and 1690 ng·h/mL in series [8]. Also, the Tmax in [5] is 4 h. For the same compound, in series [6], the Vd stood at 1.7 L/kg. Further, the Cmax in series [7] came out at 4100 ng/mL. This compound had a half-life in series [9] of 2.2 h.
As for `C[C@]1(COc2ccc(OC(F)(F)F)cc2)Cn2cc([N+](=O)[O-])nc2O1`, in series [1], the C0 amounted to 360 ng/mL. This compound had a clearance in series [2] of 11 mL/min/kg. Moreover, in [10], the Cmax came out at 1300 ng/mL. Moreover, the AUC(0-t) in series [11] amounted to 15800 ng·h/mL; in series [8], 1390 ng·h/mL. For the same compound, the Vd in series [6] came out at 2.6 L/kg. The compound also displayed a bioavailability in [12] of 91%. For the same compound, the half-life in series [9] is 2.7 h. Besides, the time of peak concentration (Tmax) in series [13] came out at 2 h.
`CC1(CNc2ccc(OC(F)(F)F)cc2)Cn2cc([N+](=O)[O-])nc2O1` (stereo not given): in series [14], the Stability result is “Unstable”.
In turn, `O=[N+]([O-])c1cn2c(n1)OC(COc1ccc(OC(F)(F)F)cc1)C2` (stereo not given) had a C0 in series [1] of 610 ng/mL. The clearance in series [2] amounted to 13 mL/min/kg. This compound also had a bioavailability in [3] of 52%. Moreover, the AUC(0-t) was 14800 ng·h/mL in [4] and 1140 ng·h/mL in [8]. The Tmax in [5] is 1 h. For the same compound, the Vd in series [6] is 2.2 L/kg. The compound further displayed a Cmax in series [7] of 1800 ng/mL. Further, in [9], the half-life is 3.2 h.
Regarding `CC1(CN2CCN(c3ccc(F)cc3)CC2)Cn2cc([N+](=O)[O-])nc2O1` (stereo not given), the remaining at 1 h, 1 µM in series [15] worked out at 49%; in series [16], 14%.
Turning to `C[C@]1(COc2ccc(N3CCC(Oc4ccc(OC(F)(F)F)cc4)CC3)cc2)Cn2cc([N+](=O)[O-])nc2O1`, in [17], the remaining at 1 h, 1 µM is 55%.
For `CC1(COc2ccc(C(F)(F)F)cn2)Cn2cc([N+](=O)[O-])nc2O1` (racemic), the remaining at 1 h, 1 µM is 84% in [15] and 69% in series [16]. Further, the Stability entry in [14] is “Unstable”.
Turning to `CC1(COc2ccc(-c3ccc(F)cc3)cc2)Cn2cc([N+](=O)[O-])nc2O1` (racemic), the results for the remaining at 0.5 h, 1 µM in series [18], in series [19] and in [20] were 57%, 88% and 42%, respectively. The C0 in series [1] is 300 ng/mL. In series [2], the clearance is 28 mL/min/kg. The compound further displayed a bioavailability in series [3] of 63%. Besides, the results for the AUC(0-t) in [4] and in series [8] were 7580 ng·h/mL and 480 ng·h/mL, respectively. Moreover, in series [5], the Tmax came to 6 h. Besides, the Vd in series [6] is 7.5 L/kg. The compound further displayed a Cmax in series [7] of 700 ng/mL. This compound also had a half-life in series [9] of 3.8 h.
For `CC1(COc2ccc(-c3ccc(OC(F)(F)F)cc3)cc2)Cn2cc([N+](=O)[O-])nc2O1` (stereo not given), in series [1], the C0 worked out at 340 ng/mL. In series [2], this compound registered a clearance of 7.6 mL/min/kg. The same compound came in with a bioavailability in series [3] of 18%. For the same compound, the AUC(0-t) turned out to be 9810 ng·h/mL in [4] and 2130 ng·h/mL in [8]. In [5], the Tmax worked out at 6 h. The Vd in [6] was 5.7 L/kg. Besides, the peak level in series [7] (Cmax) was 290 ng/mL. In series [9], this compound gave a half-life of 11 h.
